The values below come from ChEMBL document CHEMBL1667804, “Design and synthesis of caffeoyl-anilides as portmanteau inhibitors of HIV-1 integrase and CCR5” (Bioorg Med Chem, 2011).

In series [1] the test system is Human immunodeficiency virus 1. Nature of the series: Antiviral activity against HIV1 NL4.3 infected in human CEM-GFP T cells assessed as inhibition of p24 antigen production at highest non cytotoxic concentration after 7 days by ELISA. The format is functional, CCRF-CEM. In outline:
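HIV-1 NL4.3 infection of CEM-GFP cells at MOI 0.05, with compound at the highest noncytotoxic concentration (95% viability in MTT) for 7 days. p24 in day-7 supernatant measured by capture ELISA. Reported as % decrease versus untreated infected cells. Preliminary screen by GFP microfluorometry.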
(ELISA stands for enzyme-linked immunosorbent assay.)

For series [2], the target named is Human immunodeficiency virus type 1 reverse transcriptase (Human immunodeficiency virus 1) (UniProt Q72547). Nature of the series: Inhibition of HIV1 reverse transcriptase.
Series [3] in a line: Cytotoxicity against human CEM-GFP cells assessed as highest non cytotoxic concentration after 48 hrs by MTT assay. The format is cell-based, CCRF-CEM. Particulars: read-out: MNCC. In a few lines: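 Viability by MTT in CEM-GFP cells after 48 h, absorbance at 540 nm. Viability first measured at three concentrations, then further dilutions made to find the concentration giving 95% viability.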
A general note: Tetrazolium dyes change colour on reduction, which living cells bring about.

The test system of series [4] is Human immunodeficiency virus 1. Put plainly: Antiviral activity against X4 tropic HIV1 3B infected in human TZM-bl cells expressing CD4, CCR5 and CXCR4 assessed as inhibition of virus entry at highest non cytotoxic concentration after 48 hrs by luciferase assay. The format is functional. In a few lines:
(§1)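 TZM-bl cells (10^4/well) seeded and left overnight at 37 °C. Compound added in DMEM/10% FBS for 1 h, then cells washed and infected for 4 h with IndieC (R5) or IIIB (X4).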

The target in series [5] is Human immunodeficiency virus type 1 integrase (Human immunodeficiency virus 1) (UniProt Q7ZJM1). Put plainly: Inhibition of full-length recombinant HIV1 integrase at 20 ug/ml. In a few lines: (§2)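 Kit ELISA-type strand-transfer assay. Biotin end-labelled double-stranded HIV-1 LTR U5 donor oligo bound on streptavidin plates, then full-length recombinant HIV-1 integrase loaded. Compound added, followed by a 3′-end-modified double-stranded target oligo. Screened at 20 µg/mL, IC50 determined in µg/mL and converted to molar. Sodium azide positive control.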

Series [6] relates to Human immunodeficiency virus 1. Put plainly: Antiviral activity against HIV1 NL4.3 infected in human CEM-GFP T cells assessed as inhibition of p24 antigen production after 7 days by ELISA. The format is functional, organism-based. To be noted: Human immunodeficiency virus 1, NL4.3, CCRF-CEM, 168 h. In outline:
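CEM-GFP cells infected with HIV-1 NL4.3 at MOI 0.05, then cultured with compound for up to 7 days after infection. Day-7 supernatant p24 measured by antigen-capture ELISA. EC50 is the concentration giving 50% inhibition of virus production against untreated infected cells (n = 3). AZT positive control.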

The target of series [7] is Human immunodeficiency virus type 1 integrase (Human immunodeficiency virus 1, UniProt Q7ZJM1). Nature of the series: Inhibition of full-length recombinant HIV1 integrase. In a few lines:
as §2

Series [8] is described as follows: Cytotoxicity against human CEM-GFP cells after 48 hrs by MTT assay. The format is cell-based, CCRF-CEM. In outline:
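MTT assay in CEM-GFP cells (2 × 10^4/well), 48 h exposure over a range of concentrations, with untreated and vehicle controls. Formazan dissolved and read at 540 nm. CC50 is the concentration giving 50% cytotoxicity in uninfected cells (n = 3).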

Series [9] can be described thus: Therapeutic index, ratio of CC50 for human CEM-GFP cells to EC50 for HIV1 NL4.3. The format is cell-based. Particulars: read-out: Ratio CC50/EC50.
Series [10] deals with Human immunodeficiency virus 1. Nature of the series: Antiviral activity against R5 tropic HIV1 IndieC infected in human TZM-bl cells expressing CD4, CCR5 and CXCR4 assessed as inhibition of virus entry at highest non cytotoxic concentration after 48 hrs by luciferase assay. The format is functional. In a few lines: as §1
Series [11] deals with Human immunodeficiency virus type 1 integrase (Human immunodeficiency virus 1) (UniProt Q7ZJM1). Particulars: 5 ug/ml.

Calls of active or inactive are those of the source. The rule behind the calls is not given here.

For orientation: inhibition means the relative decrease from the control value, in per cent. Usually EC50 stands for the concentration needed to bring the measured effect to its halfway point. As a reminder, the IC50 is the concentration at which inhibition is half-maximal. By CC50 is commonly meant the concentration at which the toxic effect on the cells reaches its halfway point.

Human immunodeficiency virus type 1 integrase, sequence (Q7ZJM1 whole entry): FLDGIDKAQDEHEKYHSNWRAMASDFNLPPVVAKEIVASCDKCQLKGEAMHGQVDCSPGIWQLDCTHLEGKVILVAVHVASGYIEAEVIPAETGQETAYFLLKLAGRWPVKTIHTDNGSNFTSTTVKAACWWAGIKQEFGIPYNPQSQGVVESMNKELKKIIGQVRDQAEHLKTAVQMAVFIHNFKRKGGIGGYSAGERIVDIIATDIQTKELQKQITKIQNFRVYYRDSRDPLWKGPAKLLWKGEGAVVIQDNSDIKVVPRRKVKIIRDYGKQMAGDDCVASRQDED
Human immunodeficiency virus type 1 integrase (Human immunodeficiency virus 1), sequence (Q7ZJM1 as listed by the source): as the sequence (Q7ZJM1 whole entry) above

For the molecule `O=C(/C=C/c1ccc(O)c(O)c1)c1ccc(NC(=O)c2ccco2)cc1`, the “inhibition (INH)” value in series [1] was 24.2%. In series [2], the result was inactive. For the same molecule, in series [3], the MNTC at 48 h amounted to 2900 nM.
With `O=C(/C=C/c1ccc(O)c(O)c1)c1ccc(NC(=O)C23C[C@H]4C[C@@H](C2)C[C@@H](C3)C4)cc1`, the “inhibition (INH)” value in series [4] was found to be 0%; in [1], 86.1%; in [10], 59.6%. Further, in [5], the inhibition worked out at 67.7%. In addition, the EC50 in series [6] was 4.2 µM. Also, the 50% inhibitory concentration (IC50) in series [7] amounted to 36.8 µM. In [8], this molecule showed a CC50 at 48 h of 13.5 µM. In series [9], the selectivity ratio came out at 3.2. In addition, the outcome in [2] was inactive. In series [3], the MNTC at 48 h was 6000 nM.
Regarding `CC(=O)Nc1ccc(C(=O)/C=C/c2ccc(O)c(O)c2)cc1`, the “inhibition (INH)” value in [1] is 0%. For the same molecule, the outcome in series [2] was inactive. In series [3], the MNTC at 48 h came to 1700 nM.
For `COc1ccc(C(=O)Nc2ccc(C(=O)/C=C/c3ccc(O)c(O)c3)cc2)cc1`, the “inhibition (INH)” value in [4] was 0%; in series [1], 92.4%; in series [10] it was 55.8%. The inhibition in series [5] amounted to 66.8%. The EC50 in [6] is 1.9 µM. For the same molecule, in series [7], the IC50 was 25.2 µM. In [8], this molecule yielded a 50% cytotoxic concentration (CC50) at 48 h of 32.3 µM. Moreover, the selectivity ratio in series [9] turned out to be 17.4. In addition, the result in series [2] was inactive. Besides, the MNTC at 48 h in series [3] came out at 6400 nM.
With `Cc1cn([C@H]2C[C@H](N=[N+]=[N-])[C@@H](CO)O2)c(=O)[nH]c1=O` [ZIDOVUDINE], the concentration for a half-maximal effect (EC50) in [6] was 1.1 µM. Moreover, the midpoint of cytotoxicity in series [8], the CC50 at 48 h, lay at 24.1 µM. Also, in series [1], the “inhibition (INH)” value is given as 89.8%. Further, the result in [2] was inactive. For the same molecule, in series [3], the MNTC at 48 h came to 5000 nM.
With `O=C(/C=C/c1ccc(O)c(O)c1)c1ccc(NC(=O)c2ccc(F)cc2F)cc1`, in series [1], the “inhibition (INH)” value stood at 16%. In addition, in series [2], the outcome was inactive. Also, the MNTC at 48 h in series [3] is 6300 nM.
In the same order, the values of `O=C(/C=C/c1ccc(O)c(O)c1)c1ccc(NC(=O)c2ccc(C(F)(F)F)cc2F)cc1` are 10.9%, “inactive” and 2200 nM.
Regarding `O=C(Cc1cccs1)Nc1ccc(C(=O)/C=C/c2ccc(O)c(O)c2)cc1`, the “inhibition (INH)” value in series [4] was determined as 0%; in series [1] it was 71.6%; in series [10], 52.9%. Besides, in [5], the inhibition turned out to be 66.5%. Moreover, the half-maximal effective concentration (EC50) in series [6] was found to be 0.9 µM. Further, the IC50 in series [7] stood at 44.6 µM. Further, in series [8], the cytotoxic concentration (CC50) at 48 h was 51.4 µM. Also, the selectivity ratio in series [9] is 59.1. Moreover, the result in series [2] was inactive. Further, the MNTC at 48 h in series [3] amounted to 2600 nM.
With `CC(C)CC(=O)Nc1ccc(C(=O)/C=C/c2ccc(O)c(O)c2)cc1`, the “inhibition (INH)” value in series [1] is 0%. For the same molecule, the outcome in series [2] was inactive. Further, the MNTC at 48 h in series [3] came out at 1400 nM.
In the case of `CC(C)C(=O)Nc1ccc(C(=O)/C=C/c2ccc(O)c(O)c2)cc1`, the “inhibition (INH)” value in series [1] worked out at 0%. Moreover, the result in [2] was inactive. The MNTC at 48 h in series [3] was 1500 nM.
As to `O=C(/C=C/c1ccc(O)c(O)c1)c1ccc(NC(=O)c2ccc(F)c(F)c2)cc1`, the results for the “inhibition (INH)” value in series [4], in series [1] and in series [10] were 0%, 77.6% and 71.5%, respectively. The inhibition in [5] was 74%. In addition, in [6], the EC50 came out at 1.6 µM. Further, the IC50 in series [7] was found to be 28.5 µM. This molecule gave a CC50 at 48 h in [8] of 15.7 µM. Also, the selectivity ratio in [9] was found to be 9.8. Further, the result in series [2] was inactive. Moreover, in [3], the MNTC at 48 h is 2500 nM.
With `O=C(/C=C/c1ccc(O)c(O)c1)c1ccc(NC(=O)c2ccccc2)cc1`, the “inhibition (INH)” value in series [4] came to 27.8%; in series [1], 73%; in series [10], 58.6%. Also, the inhibition in series [5] was 56%. For the same molecule, in [6], the concentration giving a half-maximal response (EC50) turned out to be 1.6 µM. Also, the half-inhibitory concentration (IC50) in series [7] is 50.2 µM. For the same molecule, the CC50 at 48 h in [8] turned out to be 20.3 µM. Further, the selectivity ratio in series [9] came to 13. For the same molecule, the result in [2] was inactive. Besides, the MNTC at 48 h in series [3] was found to be 2800 nM.
Regarding `O=C(/C=C/c1ccc(O)c(O)c1)c1ccc(NC(=O)c2cccs2)cc1`, the “inhibition (INH)” value in [1] amounted to 0%. The result in series [2] was inactive. Moreover, in series [3], the MNTC at 48 h is 2700 nM.
`[N-]=[N+]=[N-]` [SODIUM AZIDE] came in with an inhibition in [11] of 98.8%. Moreover, the half-maximal inhibitory concentration (IC50) in [7] came out at 1.2 µM. In [2], the result was inactive.
Turning to `O=C(/C=C/c1ccc(O)c(O)c1)c1ccc(NC(=O)c2ccc3ccccc3c2)cc1`, the “inhibition (INH)” value in series [1] is recorded as 0%. For the same molecule, the result in [2] was inactive. Further, the MNTC at 48 h in [3] worked out at 2400 nM.
In the case of `Nc1ccc(C(=O)/C=C/c2ccc(O)c(O)c2)cc1`, the “inhibition (INH)” value in series [1] was 0%. Besides, the outcome in [2] was inactive. The MNTC at 48 h in [3] amounted to 3900 nM.
